# In ChEMBL document CHEMBL4513216, “Probing the Open Global Health Chemical Diversity Library for Multistage-Active Starting Points for Next-Generation Antimalarials” (ACS Infect Dis, 2020):
# Experiment: Toxicity liver stage against HepG2, at 10uM
# Assay type: cell-based
# Design: test concentration 10 uM, cell line HepG2-A16-CD81EGFP
# Conditions: human, HepG2-A16-CD81EGFP cells; read-out: INHIBITION
# Method in brief: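 Uninfected HepG2-A16-CD81EGFP cells, 3 × 10^3 per well, 1536-well, plated on prespotted compound at 10 μM final, parasite-free screening media added to match infected plates; puromycin 10 μM positive, DMSO 0.5% negative; run in parallel with 48 h PbLuc assay at 37 °C, 5% CO2; viability by CellTiter-Glo luminescence, normalized to controls.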
row,Compound,cytotoxicity at 10 µM [%]
1,O=C(Cn1nc2c(cc1=O)CSCC2)N[C@@H](Cc1ccccc1)C(=O)O,-3.14
2,CN1CCCN(C(=O)c2cc3c(s2)CCN3C(=O)C2CC2)CC1,6.74
3,O=c1cc(Cn2cncn2)nc2n1CCCN(CC1CCOCC1)C2,7.77
4,CN(C)Cc1cc(=O)n2c(n1)CN(CC1CCOCC1)CCC2,6.37
5,O=C(c1ccco1)N1CCN2C[C@H](Oc3cncnc3)C[C@H]2C1,-2.97
6,Cc1nc([C@H]2C[C@H]3CN(C(=O)c4ccoc4C)CC[C@@H]3O2)no1,0.369
7,O=C(Cc1ccc2c(c1)OCCCO2)Nc1nnn[nH]1,-4.66
8,COC(=O)CNC(=O)c1c(-n2cnnn2)sc2c1CCCC2,10.6
9,CNS(=O)(=O)c1cnccc1N1CCN(C(C)C)CC1,-2.02
10,CC(C)S(=O)(=O)c1nnc(CCNC(=O)OC(C)(C)C)o1,9.28
11,Cc1cc2[nH]c(O)nc2cc1NCc1ccc(F)cc1,16.1
12,CCCn1ccc(C(=O)Nc2ccc3c(c2)C(C)(C)C(=O)N3C)n1,8.44
13,O=C(C1CC1)N1CCC(Nc2nc(O)cc(-c3ccsc3)n2)CC1,5.29
14,O=S(=O)(c1cn[nH]c1)N1CCC(O)(CN2CCC(F)(F)CC2)C1 (stereo unspecified),5.92
15,CCN(CC)S(=O)(=O)NCc1ccc(-c2ccc(C(N)=O)c(C)n2)cc1,2.77
16,Cc1nc(CN2CC(CCCc3ccccn3)(C(=O)N(C)C)C2)co1,7.43
17,CN(C)C(=O)CN1CCC2(CC1)CN(S(C)(=O)=O)Cc1ccccc1O2,0.56
18,COCCN1CCCC(c2cncc(Oc3ccccc3OC)n2)C1 (stereo unspecified),-22.8
19,CC(=O)N1CCc2nnc(C3CCCN3CC3CCCCC3)n2CC1 (stereo unspecified),-1.54
20,c1ccc(-c2cc(CNCCN3CCCC3)c3nnnn3c2)cc1,-17.4
21,Cc1nc2ccc(C(=O)N3CC[C@H](O)[C@@H](N4CCOCC4)CC3)cc2[nH]1,-8.32

row,Compound,cytotoxicity at 10 µM [%]
1,CS(=O)(=O)c1cn[nH]c1C1CCCCN1C(=O)Cc1cccnc1 (stereo unspecified),-30.7
2,CC(NC(=O)NC1CCN(Cc2ccccn2)CC1)c1nncn1C (stereo unspecified),0.335
3,O=C(C1CCOCC1)N(CCc1ccccc1)C1CCOC1 (stereo unspecified),4.77
4,Cc1occc1C(=O)NCC(=O)N1CCCC(c2ccccc2)CC1 (stereo unspecified),6.35
5,Cc1nc2cc(=O)[nH]n2c(C)c1CNC(=O)C(C)Cc1ccccc1 (stereo unspecified),-7.27
6,Cc1csc(CN(C)C2CCN(c3sccc3C#N)C2=O)n1 (stereo unspecified),5.44
7,CC(C)C1CN(C(=O)c2cc(F)cc3[nH]cnc23)CCS1 (stereo unspecified),1.97
8,CC(=O)N1CC(C)CN(C(=O)c2cscn2)c2ccccc21 (stereo unspecified),1.98
9,O=C(CS(=O)(=O)Cc1ccc(Br)cc1F)Nc1cn[nH]c1,-9.2
10,Cn1c(CCNC(=O)Nc2cn[nH]c2)nc2ccc(F)cc21,-6.97
11,O=C(CN1CCCc2cc(F)cc(F)c21)Nc1ccc(Br)cn1,11
12,CCC(=O)NCC1(O)CCC(C(C)(C)C)CC1 (stereo unspecified),5.81
13,CC(O)(CNC(=O)NCCc1ccc2c(c1)CCO2)c1ccccc1 (stereo unspecified),6.36
14,CCCS(=O)(=O)N1CCC(Nc2c(F)cc(C#N)cc2F)CC1,1.34
15,Cc1ccc(F)cc1C(=O)OCC1CCCN1C(N)=O (stereo unspecified),5.01
16,COc1cc(OC)cc(N2CCC(NCc3occc3C)C2=O)c1 (stereo unspecified),0.995
17,COCCc1noc(CN2CCCC2c2noc(C)n2)n1 (stereo unspecified),4.73
18,COCCOCC(=O)Nc1ccc(C)cc1Br,-6.99
19,Cc1nc(C2(NCC(=O)NC(=O)Nc3ccccc3)CCCCC2)no1,30.4
20,CC(C)COCCC(=O)Nc1c(-c2ccc(F)cc2)ncn1C,-1.18
21,CCNC(=O)N(Cc1cccc(OC)c1)C1CCC(O)CC1 (stereo unspecified),-4.83

row,Compound,cytotoxicity at 10 µM [%]
1,O=C(c1ncoc1C1CCCO1)N1CCCC2(CCCCC2)C1 (stereo unspecified),-5.14
2,CC(C)(C)CNS(=O)(=O)C1CS(=O)(=O)c2ccccc21 (stereo unspecified),14.3
3,Cn1ccnc1CNc1ccc(F)c(N2CCCS2(=O)=O)c1,-1.45
4,Cc1cncc(C(=O)N2CCOc3nc(C)ccc32)c1,5.19
5,NC(=O)NC(=O)CCn1ccc(-c2ccccc2)n1,5.2
6,O=C(NCC1(c2ccc(F)cc2)CC1)N1CCC2(CCOC2)C1 (stereo unspecified),-6.72
7,CNS(=O)(=O)c1ccc(C(=O)Nc2ccc3c(c2)C(=O)NC3)cc1,-8.04
8,COCCN(Cc1ccc(F)cc1C#N)CC(F)(F)F,-3.02
9,CN(CCC(F)(F)F)c1nc2ccccc2c(=O)[nH]1,-5.11
10,COc1ccc(-c2nc(CC(=O)N(C)CCC#N)cs2)cc1OC,0.19
11,COC(=O)c1cccc(NCC(=O)NC(N)=O)c1,6.88
12,CCS(=O)(=O)CC(=O)NC(c1ccccc1)C1CCCCC1 (stereo unspecified),-4.01
13,Cc1nccc(C(=O)N2CCCN(Cc3cnn(C(C)C)c3)CC2)n1,-0.239
14,CCOCC1CN(S(C)(=O)=O)Cc2nn(C)cc21 (stereo unspecified),-95.9
15,O=C(CC1CC1)NCc1cn2c(n1)CN(C(=O)c1cccnc1)CC2,1.03
16,CCOc1ccccc1CC(=O)N1C[C@@H](C(=O)O)[C@H](c2ccncc2)C1,9.15
17,CN(C(=O)COc1ccc(F)cc1)[C@@H]1CS(=O)(=O)C[C@H]1O,-2.62
18,COc1nc2c(cc1C(=O)N(C)Cc1[nH]nc3c1CCC3)CCC2,-1.77
19,COc1ccc(CN2CCCC2)cc1Oc1ccc(NC(C)=O)cc1,-1.1
20,CSc1ccccc1NC(=O)N1C[C@@H](N(C)C)[C@H](c2ccc(C)cc2)C1,-12
21,Cc1cc(N(C)Cc2noc(C)n2)n2nc(C)c(C)c2n1,14.4

row,Compound,cytotoxicity at 10 µM [%]
1,COC(=O)C1CCN(C(=O)c2ccc(NS(C)(=O)=O)c(C)c2)CC1,-1.04
2,CCOc1ncccc1NC(=O)N1CCN(c2ccc(O)cc2)CC1,-9.92
3,CC(C)(O)CN1CCN(C(=O)c2cccc3cccnc23)CC1,-10.7
4,O=C(NCc1cccnc1)Nc1cc(C(F)(F)F)c[nH]c1=O,-1.78
5,Cc1cc(C)c(CNC(=O)N2CCN(c3nccs3)CC2)c(=O)[nH]1,-20.9
6,COCC(c1cccc(C(F)(F)F)c1)N(C)C(=O)c1ccccn1 (stereo unspecified),-12
7,c1ccc(CCCN2CC(n3cccn3)C2)cc1,-3.83
8,O=C(NCc1ccccn1)NC1CCOc2ccccc21 (stereo unspecified),-8.99
9,COc1cc(C(=O)NS(=O)(=O)c2cccc(C#N)c2)cc(Cl)c1OC,-3.93
10,CCc1noc(CN2CCCN(C(N)=O)CC2)n1,-4.12
11,CCc1nc(CN2CCCC(NCc3cnn(C(C)(C)C)c3)C2)no1 (stereo unspecified),-6.77
12,CCOc1cc(/C=C/c2ncc(C(=O)O)s2)cc(Cl)c1OC,8.13
13,COc1ccc(C(=O)NCCc2nnc3ccccn23)c(OC)c1,9.6
14,O=C(c1ccco1)N1CC[C@H]2[C@H]1CC(=O)N2c1cccnc1,-95.8
15,O=C(NCc1cccs1)[C@H]1CC[C@@H]2[C@@H](CCN2Cc2ccoc2)O1,-0.317
16,COCCC(=O)N1CCOCC2(CCN(Cc3cccs3)C2)C1 (stereo unspecified),-7.83
17,COCC(=O)NC1CC2(CCN(CCF)CC2)Oc2ccccc21 (stereo unspecified),-0.864
18,COc1cc(N2CC[C@H]3O[C@@H](C(=O)NC4CCCC4)CC[C@H]32)ncn1,13.2
